How the values were obtained:
[1] = molecular target: GTP:AMP phosphotransferase AK3, mitochondrial (Rattus norvegicus, UniProt P29411); assay: Competitive inhibition of Sprague-Dawley rat liver adenylate kinase 3 by Lineweaver-Burk plot analysis
In short: (§1)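 Inhibition constants from the coupled NADH assay (A340, 23 °C, 0.25 mM AMP, pH 7.6). Two inhibitor levels were each run against five or more ATP levels: 0.1-0.8 mM for AK II/III, 0.15-1.1 mM for muscle AK. Ki applies to ATP-competitive inhibition and I50 to noncompetitive inhibition.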

[2] = molecular target: T1, Adenylate kinase isoenzyme 1 (Rattus norvegicus, UniProt P39069); assay: Noncompetitive inhibition of Sprague-Dawley rat muscle adenylate kinase by Lineweaver-Burk plot analysis; conditions: read-out: I50
T1 sequence (P39069 whole entry): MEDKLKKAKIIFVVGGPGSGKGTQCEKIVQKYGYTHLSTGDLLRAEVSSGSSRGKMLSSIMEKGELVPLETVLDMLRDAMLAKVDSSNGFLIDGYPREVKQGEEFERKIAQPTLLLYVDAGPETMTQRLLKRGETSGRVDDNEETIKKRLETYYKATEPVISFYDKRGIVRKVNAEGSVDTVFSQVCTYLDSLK
In short: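 Enzyme source: rat skeletal muscle homogenized in KHPO4/glucose/EDTA/dithioerythritol/glycerol buffer and spun 1 h at 90000g, 2 °C. Electrofocused at pH 6-8; the AK zone (pI 6.4) was dialyzed as for the liver isozymes and held at 4 °C.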

[3] = molecular target: Adenylate kinase 2, mitochondrial (Rattus norvegicus, UniProt P29410); assay: Competitive inhibition of Sprague-Dawley rat liver adenylate kinase 2 by Lineweaver-Burk plot analysis; in short: as §1
[4] = Noncompetitive inhibition of Escherichia coli adenylate kinase by Lineweaver-Burk plot analysis; conditions: read-out: I50
In short: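 E. coli B AK partially purified by ammonium sulfate fractionation and DEAE-cellulose chromatography; the single AK-active protein had pI 4.9. ATP KM was 0.06 mM with AMP at 0.13–0.29 mM in the coupled NADH assay (A340, 23 °C, pH 7.6 Tris).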

GTP:AMP phosphotransferase AK3, mitochondrial, sequence (P29411 whole entry): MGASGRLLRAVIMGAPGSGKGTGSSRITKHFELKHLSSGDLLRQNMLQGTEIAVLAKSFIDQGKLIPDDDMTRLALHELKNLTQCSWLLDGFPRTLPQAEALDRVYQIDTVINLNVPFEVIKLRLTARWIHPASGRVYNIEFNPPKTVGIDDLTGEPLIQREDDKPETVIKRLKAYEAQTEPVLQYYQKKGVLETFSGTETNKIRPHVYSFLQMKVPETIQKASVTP

Row | Structure (SMILES) | Ki [1] [µM] | IC50 [2] [µM] | Ki [3] [µM] | IC50 [4] [µM]
1 | CC(=O)NCCCCCCNc1ncnc2c1ncn2[C@@H]1O[C@H](COP(=O)(O)OP(=O)(O)OP(=O)(O)O)[C@@H](O)[C@H]1O | 4750 | 12900 | – | –
2 | CSc1nc2c(N)ncnc2n1[C@@H]1O[C@H](COP(=O)(O)OP(=O)(O)OP(=O)(O)O)[C@@H](O)[C@H]1O | 360 | 5950 | 320 | –
3 | O=C(CI)NCCCCCNc1ncnc2c1ncn2[C@@H]1O[C@H](COP(=O)(O)OP(=O)(O)OP(=O)(O)O)[C@@H](O)[C@H]1O | – | – | – | 4750
4 | Nc1ncnc2c1nc(Sc1ccccc1)n2[C@@H]1O[C@H](COP(=O)(O)OP(=O)(O)OP(=O)(O)O)[C@@H](O)[C@H]1O | – | – | 320 | –

The next lines start with the values.

Row | Ki [1] [µM] | IC50 [2] [µM] | Ki [3] [µM] | IC50 [4] [µM] | Structure (SMILES)
5 | 65 | 6150 | 55 | 4700 | CCCSc1nc2c(N)ncnc2n1[C@@H]1O[C@H](COP(=O)(O)OP(=O)(O)OP(=O)(O)O)[C@@H](O)[C@H]1O
6 | 50 | – | 80 | 5900 | CCSc1nc2c(N)ncnc2n1[C@@H]1O[C@H](COP(=O)(O)OP(=O)(O)OP(=O)(O)O)[C@@H](O)[C@H]1O
7 | 60 | – | 80 | – | CCCCCSc1nc2c(N)ncnc2n1[C@@H]1O[C@H](COP(=O)(O)OP(=O)(O)OP(=O)(O)O)[C@@H](O)[C@H]1O
8 | 130 | – | 145 | – | Nc1ncnc2c1nc(SCCCCO)n2[C@@H]1O[C@H](COP(=O)(O)OP(=O)(O)OP(=O)(O)O)[C@@H](O)[C@H]1O
9 | 60 | 6200 | 75 | – | CCCCSc1nc2c(N)ncnc2n1[C@@H]1O[C@H](COP(=O)(O)OP(=O)(O)OP(=O)(O)O)[C@@H](O)[C@H]1O
10 | 220 | – | 250 | – | Nc1ncnc2c1nc(SCCO)n2[C@@H]1O[C@H](COP(=O)(O)OP(=O)(O)OP(=O)(O)O)[C@@H](O)[C@H]1O
